From ChEMBL document CHEMBL1287740, “Synthesis and bio-evaluation of alkylaminoaryl phenyl cyclopropyl methanones as antitubercular and antimalarial agents” (Bioorg Med Chem, 2010) come the findings set out here.

Usually CC50 stands for the concentration at which the toxic effect on the cells reaches its halfway point. For orientation: inhibition means the share of the control response that was lost under treatment. In general, MIC refers to the smallest concentration in the dilution series that meets the test's criterion for growth inhibition. As a reminder, the IC50 is the concentration that inhibits the measured activity by half.

Data set [1] can be described thus: Cytotoxicity against african green monkey Vero cells after 72 hrs. Type of data set: cell-based. Particulars: chlorocebus sabaeus. The method, boiled down:
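Vero (C1008 monkey kidney) cells grown in MEM + 15% FBS, 5% CO2, 37 °C. Trypsinized cells at 1 × 10^5 cells/ml seeded and allowed to adhere overnight, then exposed to serial compound dilutions for 72 h. Resazurin added and fluorescence read after 4 h.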

Data set [2] concerns Mycolicibacterium aurum. Put plainly: Inhibition of type II fatty acid biosynthesis pathway in Mycobacterium aurum at 50 uM after 12 hrs by lacZ reporter assay relative to untreated control. Type of data set: functional. Summed up:
(§1)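 Recombinant M. aurum lacZ reporter strains (kasA promoter or hsp60 promoter) grown in Sauton's medium with kanamycin at 37 °C to 0.5 OD600, diluted to 0.04–0.05 OD, equilibrated 2 h, then treated 12 h at 37 °C (10, 25, 50, 75 µM). Cells sonicated in PBS pH 7.2 and protein normalized by Bradford. β-gal measured with ONPG (4 mg/ml), 30 min at 37 °C, stopped with Na2CO3, OD 410 nm. Triplicates, relative to untreated control.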
Background: In a reporter assay the amount or activity of a reporter protein is the signal.

Data set [3] deals with Mycobacterium tuberculosis. The data set is described as follows: Antimicrobial activity against Mycobacterium tuberculosis H37Rv after 30 days by agar microdilution method. Type of data set: functional. Summed up:
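Twofold dilutions of compound in DMSO incorporated into Middlebrook 7H10 medium with OADC supplement in slanted tubes, preincubated 37 °C for 24 h, then streaked with H37Rv harvested from L-J medium into 0.85% saline with 0.05% Tween-80 (5 × 10^5 bacilli per tube). Incubated at 37 °C; MIC = lowest concentration giving complete inhibition of colonies versus drug-free control.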

Data set [4] is described as follows: Selectivity index, ratio of CC50 for african green monkey (Cercopithecus aethiops) Vero cells to IC50 for Plasmodium falciparum 3D7. Type of data set: functional. Summed up: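 Ratio of Vero CC50 (resazurin fluorescence after 72 h exposure) to P. falciparum 3D7 IC50 (radiolabelled hypoxanthine uptake; 24 h compound exposure, then 48 h with label).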
Data set [5] relates to Plasmodium falciparum. The data set is described as follows: Antimalarial activity against Plasmodium falciparum 3D7 assessed as radiolabeled hypoxanthine uptake after 48 hrs by scintillation counting. The settings on record: 3D7, 48 h. Type of data set: functional, organism-based. The method, boiled down: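 Chloroquine-sensitive P. falciparum 3D7 asynchronous culture at 0.5% parasitaemia and 1.5% hematocrit, exposed to compounds for 24 h at 37 °C in CO2. Radiolabelled hypoxanthine (0.5 µCi/well) then added and incubation continued 48 h. Cells harvested onto filter paper, and radioactivity counted by scintillation β-counter. IC50 derived from hypoxanthine uptake.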

Data set [6] deals with Plasmodium falciparum. The data set is described as follows: Antimalarial activity against Plasmodium falciparum 3D7 assessed as maturation of schizonts after 24 to 32 hrs by microdilution method. Type of data set: functional. Summed up:
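P. falciparum 3D7 (chloroquine sensitive); twofold serial dilutions in complete RPMI 1640 from 10 mg/ml DMSO stocks, parasitized RBCs added (final hematocrit 3–4%, 1.0–2.0% parasitaemia, >95% rings). Incubated 24–32 h at 37 °C with 5% CO2. Thin smears stained with 15% Giemsa; schizont maturation scored against controls to give MIC.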
(In general: Broth dilution looks for growth in wells or tubes with falling amounts of substance.)

Data set [7] deals with Mycolicibacterium aurum. The data set is described as follows: Inhibition of type II fatty acid biosynthesis pathway in Mycobacterium aurum at 25 uM after 12 hrs by lacZ reporter assay relative to untreated control. Type of data set: functional. The method, boiled down: as §1
Data set [8] has as its system Mycolicibacterium aurum. Put plainly: Inhibition of type II fatty acid biosynthesis pathway in Mycobacterium aurum assessed as growth inhibition by cfu analysis. Type of data set: functional. Summed up: (§2)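 M. aurum (recombinant reporter strains) grown in Sauton's medium with 0.05% Tween-80 and kanamycin to 0.6 OD600, diluted to 0.05 OD. 1 × 10^5 cells inoculated into 5 ml medium with varying compound concentrations, grown 12 h at 37 °C with shaking. Viable cells counted by 10-fold serial dilution plating on nutrient agar-Tween-kanamycin. % inhibition calculated with untreated colony count taken as 100%.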

Data set [9] has as its system Mycolicibacterium aurum. The data set is described as follows: Inhibition of type II fatty acid biosynthesis pathway in Mycobacterium aurum assessed as growth inhibition by lacZ reporter assay. Type of data set: functional. Summed up:
as §2

The test system of data set [10] is Mycolicibacterium aurum. The data set is described as follows: Inhibition of type II fatty acid biosynthesis pathway in Mycobacterium aurum assessed as beta-galactosidase activity at 50 to 100 uM after 12 hrs by lacZ reporter assay relative to untreated control. Type of data set: functional, organism-based.
Data set [11] concerns Mycolicibacterium aurum. The data set is described as follows: Inhibition of type II fatty acid biosynthesis pathway in recombinant Mycobacterium aurum carrying hsp60 promoter assessed as beta-galactosidase activity at 50 to 100 uM after 12 hrs by lacZ reporter assay relative to untreated control. Type of data set: functional, organism-based.
The subject of data set [12] is Mycolicibacterium aurum. Put plainly: Inhibition of type II fatty acid biosynthesis pathway in recombinant Mycobacterium aurum carrying hsp60 promoter assessed as cell viability at 25 uM after 12 hrs by lacZ reporter assay relative to untreated control. Type of data set: functional. Summed up: as §2
The test system of data set [13] is Mycolicibacterium aurum. The data set is described as follows: Inhibition of type II fatty acid biosynthesis pathway in recombinant Mycobacterium aurum carrying hsp60 promoter assessed as cell viability at 75 uM after 12 hrs by lacZ reporter assay relative to untreated control. Type of data set: functional. Summed up:
as §2

Data set [14] deals with Mycolicibacterium aurum. The data set is described as follows: Inhibition of type II fatty acid biosynthesis pathway in recombinant Mycobacterium aurum carrying hsp60 promoter assessed as cell viability at 50 uM after 12 hrs by lacZ reporter assay relative to untreated control. Type of data set: functional. Summed up:
as §2

Data set [15] concerns Mycolicibacterium aurum. Put plainly: Inhibition of type II fatty acid biosynthesis pathway in Mycobacterium aurum at 10 to 50 uM after 12 hrs by lacZ reporter assay relative to untreated control. Type of data set: functional, organism-based. Summed up: as §1
The subject of data set [16] is Mycolicibacterium aurum. Put plainly: Inhibition of type II fatty acid biosynthesis pathway in Mycobacterium aurum assessed as cell viability at 10 to 50 uM after 12 hrs by lacZ reporter assay relative to untreated control. Type of data set: functional, organism-based. The method, boiled down:
as §2

The test system of data set [17] is Mycolicibacterium aurum. Put plainly: Inhibition of type II fatty acid biosynthesis pathway in recombinant Mycobacterium aurum carrying hsp60 promoter assessed as beta-galactosidase activity at 10 to 50 uM after 12 hrs by lacZ reporter assay relative to untreated control. Type of data set: functional, organism-based. Summed up: as §1
The test system of data set [18] is Mycolicibacterium aurum. Put plainly: Inhibition of type II fatty acid biosynthesis pathway in recombinant Mycobacterium aurum carrying hsp60 promoter assessed as cell viability at 10 to 50 uM after 12 hrs by lacZ reporter assay relative to untreated control. Type of data set: functional, organism-based. Summed up: as §2
The test system of data set [19] is Mycolicibacterium aurum. Put plainly: Inhibition of type II fatty acid biosynthesis pathway in recombinant Mycobacterium aurum carrying hsp60 promoter assessed as cell viability at 10 uM after 12 hrs by lacZ reporter assay relative to untreated control. Type of data set: functional. Summed up:
as §2

Data set [20] has as its system Mycolicibacterium aurum. Put plainly: Inhibition of type II fatty acid biosynthesis pathway in recombinant Mycobacterium aurum carrying hsp60 promoter assessed as beta-galactosidase activity at 14 uM after 12 hrs by lacZ reporter assay relative to untreated control. Type of data set: functional, organism-based.

Values after ≈ are worked out from the molar mass of the structure shown. Active and inactive are the calls of the source.

Consider `O=C(c1ccc(NCCn2ccnc2)cc1)C1CC1c1ccc(Cl)cc1` (centres undefined), for which, in data set [1], the CC50 at 72 h worked out at 243 µg/mL (≈ 665 µM). The inhibition at 50 µM in the data set with Mycolicibacterium aurum [2] came out at 50.2%. Further, the MIC was found to be 6.25 µg/mL (≈ 17.1 µM) in data set [3] and 0.062 µg/mL (≈ 0.169 µM) in the data set with Plasmodium falciparum [6]. In [4], the “Ratio CC50/IC50” value is given as 6948.57. The IC50 with Plasmodium falciparum [5] amounted to 0.035 µg/mL (≈ 0.0957 µM). In the data set on Mycolicibacterium aurum [7], this compound yielded an inhibition at 25 µM of 48.6%.

Turning to `O=C(c1ccc(NC2CCCCC2)cc1)C1CC1c1ccc(Cl)cc1` (centres undefined), half-maximal cytotoxicity in data set [1] (CC50 at 72 h) was put at 196 µg/mL (≈ 554 µM). Besides, the inhibition result with Mycolicibacterium aurum [2] and with Mycolicibacterium aurum [7] was “inactive” each time. Also, the results for the MIC (in data set [3]; in the data set with Plasmodium falciparum [6]) were above 12.5 µg/mL and 10 µg/mL (≈ 28.3 µM), respectively. In addition, the “Ratio CC50/IC50” value in [4] amounted to 261.57. Besides, the IC50 in the data set with Plasmodium falciparum [5] came out at 0.75 µg/mL (≈ 2.12 µM).

Turning to `CN(C)CCCNc1ccc(C(=O)C2CC2c2ccc(Cl)cc2)cc1` (centres undefined), it took 15.8 µg/mL (≈ 44.4 µM) to reach half-maximal cytotoxicity in data set [1] (CC50 at 72 h). The inhibition at 50 µM in the data set with Mycolicibacterium aurum [2] was determined as 57.4%. Also, the MIC worked out at 6.25 µg/mL (≈ 17.5 µM) in data set [3] and 50 µg/mL (≈ 140 µM) with Plasmodium falciparum [6]. Further, the “inhibition (INH)” value in the data set with Mycolicibacterium aurum [8] and with Mycolicibacterium aurum [9] was “>=85%” throughout. The “Ratio CC50/IC50” value in [4] was determined as 5.53. Besides, in the data set on Plasmodium falciparum [5], the IC50 stood at 2.86 µg/mL (≈ 8.01 µM). In addition, the inhibition result in the data set on Mycolicibacterium aurum [10] is “Active”. Moreover, the inhibition result with Mycolicibacterium aurum [11] is “inactive”. Also, in the data set on Mycolicibacterium aurum [7], the inhibition at 25 µM worked out at 46.3%.

Turning to `CN(C)CCCNc1ccc(C(=O)/C=C/c2ccc(Cl)cc2)cc1`, the inhibition at 25 µM with Mycolicibacterium aurum [12] was found to be 85.4%; in the data set on Mycolicibacterium aurum [7] it was 83.4%. The inhibition at 75 µM in the data set on Mycolicibacterium aurum [13] came out at 99.6%. In [1], this compound registered a CC50 at 72 h of 5.92 µg/mL (≈ 17.3 µM). In addition, the inhibition at 50 µM with Mycolicibacterium aurum [2] is 88.1%; in the data set on Mycolicibacterium aurum [14], 88.7%. Further, the inhibition result in the data set with Mycolicibacterium aurum [15], with Mycolicibacterium aurum [16] and with Mycolicibacterium aurum [18] was “Dose-dependent effect” in each case. Further, the “Ratio CC50/IC50” value in data set [4] came to 9.25. The inhibition entry in the data set with Mycolicibacterium aurum [17] and in the data set on Mycolicibacterium aurum [20] was “inactive” in each case. The IC50 in the data set on Plasmodium falciparum [5] was found to be 0.64 µg/mL (≈ 1.87 µM). Also, the inhibition at 10 µM in the data set with Mycolicibacterium aurum [19] is 18.8%. In addition, in the data set with Plasmodium falciparum [6], the MIC amounted to 1.56 µg/mL (≈ 4.55 µM).

As for `CCCCCCCCCCCCCCCCNc1ccc(C(=O)C2CC2c2ccc(Cl)cc2)cc1` (centres undefined), the CC50 at 72 h in data set [1] was found to be 410 µg/mL (≈ 826 µM). Also, in the data set on Mycolicibacterium aurum [2], at 50 µM the inhibition was 36.7%. The MIC entry in data set [3] was “Insoluble”; in the data set with Plasmodium falciparum [6], 50 µg/mL (≈ 101 µM). The “Ratio CC50/IC50” value in data set [4] is recorded as 89.68. In addition, in the data set on Plasmodium falciparum [5], the IC50 was 4.57 µg/mL (≈ 9.21 µM). Further, the inhibition at 25 µM with Mycolicibacterium aurum [7] was 36%.

In [1], `CN1CCN(c2ccc(C(=O)/C=C/c3ccc(Cl)cc3)cc2)CC1` had a CC50 at 72 h of 102 µg/mL (≈ 301 µM). For the same compound, in the data set with Mycolicibacterium aurum [2], at 50 µM the inhibition was 14.7%. In addition, the MIC in [3] is 3.12 µg/mL (≈ 9.15 µM); with Plasmodium falciparum [6], 50 µg/mL (≈ 147 µM). Besides, the “Ratio CC50/IC50” value in data set [4] is 8.69. The IC50 in the data set with Plasmodium falciparum [5] was 11.8 µg/mL (≈ 34.6 µM). Also, in the data set with Mycolicibacterium aurum [7], the inhibition at 25 µM was 13.6%.
